The results in this text go back to ChEMBL document CHEMBL1641407, “Imidazo[4,5-d]thiazolo[5,4-b]pyridine based inhibitors of IKK2: synthesis, SAR, PK/PD and activity in a preclinical model of rheumatoid arthritis” (Bioorg Med Chem Lett, 2011).

A short description of series [1]: Clearance in mouse at 2 mg/kg, iv and 10 mg/kg, po. The class given is ADME, organism-based. Conditions: in vivo.
Series [2] can be described thus: Cmax in mouse at 2 mg/kg, iv and 10 mg/kg, po. The class given is ADME, organism-based. Conditions: in vivo.
The nature of series [3]: Oral bioavailability in mouse at 10 mg/kg. The format is ADME, organism-based. Conditions: in vivo.
Series [4] relates to Mus musculus. In words: Antiinflammatory activity in po dosed BALB/c mouse assessed as inhibition of LPS-induced TNFalpha release administered for 5 hrs before LPS challenge measured after 6.5 hrs post dose by ELISA. The format is functional, organism-based. The method, boiled down:
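BALB/c female mice, 6–8 weeks old, n = 7–8 per treatment. Compounds given by oral gavage at 30 and 100 mg/kg in PEG400/HCl/Tween80/water; controls received vehicle alone. Five hours later, E. coli O111:B4 LPS 50 µg/kg ip. Serum collected 90 min after LPS, TNF-α measured by ELISA. Drug exposure sampled 6.5 h post-dose. Mean ± standard error.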
For orientation: In an ELISA, binding on a coated surface is turned into a signal by an enzyme label.

Series [5] addresses Serine/threonine-protein kinase 16 (Homo sapiens) (UniProt O75716). In words: Residual activity at STK16 at 10 uM relative to control.
For series [6], the system named is Blood. In words: Antiinflammatory activity in mouse whole blood assessed as inhibition of LPS-induced TNFalpha release treated for 5 mins before LPS challenge measured after 6 hrs by ELISA. The class given is functional, tissue-based.
The nature of series [7]: Clearance in dog at 2 mg/kg, iv. The format is ADME, organism-based, Canis lupus familiaris. Also on record: dose 2 mg/kg, route intravenous. Conditions: in vivo. Summed up:
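Dog pharmacokinetics, iv dosing only, in vehicle PEG400:water 80:20.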

A short description of series [8]: Mean residence time in rat at 2 mg/kg, iv and 10 mg/kg, po. Conditions: in vivo. The format is ADME, organism-based.
For series [9], the system named is Mus musculus. In words: Antiarthritic activity in mouse assessed as decrease in collagen-induced arthritis at 60 mg/kg, po BID administered at time of second collagen challenge on day 25 measured on day 42. The class given is functional. The method, boiled down:
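Collagen-induced arthritis in mice, n = 14–15 per group. Collagen priming injection on day 1, second collagen injection on day 25. Dosing 60 mg/kg by oral gavage twice daily, or vehicle, starting at the second injection. Read-out is the average gross clinical score per treatment group.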

Series [10] addresses Death-associated protein kinase 2 (Homo sapiens) (UniProt Q9UIK4). Description: Residual activity at DAPK2 at 10 uM relative to control.
In series [11] the target is T1, Cyclin-G-associated kinase (Homo sapiens) (UniProt O14976).
T1 sequence (whole entry): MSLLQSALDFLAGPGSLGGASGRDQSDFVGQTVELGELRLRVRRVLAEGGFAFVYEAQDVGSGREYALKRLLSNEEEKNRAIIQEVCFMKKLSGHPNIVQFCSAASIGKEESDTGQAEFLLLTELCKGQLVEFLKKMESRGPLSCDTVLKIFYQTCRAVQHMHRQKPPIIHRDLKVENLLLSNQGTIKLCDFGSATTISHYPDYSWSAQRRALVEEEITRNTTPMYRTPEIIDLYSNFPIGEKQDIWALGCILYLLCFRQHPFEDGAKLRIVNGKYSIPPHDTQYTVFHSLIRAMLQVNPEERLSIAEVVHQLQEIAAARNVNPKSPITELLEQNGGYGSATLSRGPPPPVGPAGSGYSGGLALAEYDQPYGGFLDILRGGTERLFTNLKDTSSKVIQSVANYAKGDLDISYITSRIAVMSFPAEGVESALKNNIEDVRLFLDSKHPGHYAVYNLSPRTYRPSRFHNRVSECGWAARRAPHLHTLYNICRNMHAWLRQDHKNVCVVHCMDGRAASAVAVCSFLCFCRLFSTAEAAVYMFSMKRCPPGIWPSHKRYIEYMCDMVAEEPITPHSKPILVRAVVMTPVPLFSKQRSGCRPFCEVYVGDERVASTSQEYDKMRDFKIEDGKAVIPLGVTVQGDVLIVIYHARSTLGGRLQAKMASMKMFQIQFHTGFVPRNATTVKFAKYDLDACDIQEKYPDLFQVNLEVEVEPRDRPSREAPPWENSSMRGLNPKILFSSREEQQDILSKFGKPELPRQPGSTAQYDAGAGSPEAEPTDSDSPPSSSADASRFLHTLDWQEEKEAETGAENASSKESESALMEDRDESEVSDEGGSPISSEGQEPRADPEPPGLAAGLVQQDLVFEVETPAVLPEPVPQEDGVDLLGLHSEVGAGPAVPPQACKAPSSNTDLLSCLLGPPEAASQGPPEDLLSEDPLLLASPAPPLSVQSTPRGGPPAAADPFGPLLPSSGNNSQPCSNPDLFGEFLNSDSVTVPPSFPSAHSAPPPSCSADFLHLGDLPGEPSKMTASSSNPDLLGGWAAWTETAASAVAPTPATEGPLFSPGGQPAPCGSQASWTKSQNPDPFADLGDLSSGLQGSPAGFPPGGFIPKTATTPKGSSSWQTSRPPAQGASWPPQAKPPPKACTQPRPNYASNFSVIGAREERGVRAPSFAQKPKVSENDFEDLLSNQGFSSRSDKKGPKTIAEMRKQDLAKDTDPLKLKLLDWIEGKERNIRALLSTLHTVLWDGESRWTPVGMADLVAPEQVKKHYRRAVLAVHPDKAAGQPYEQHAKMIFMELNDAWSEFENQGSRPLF
Description: Residual activity at GAK at 10 uM relative to control.

Series [12] in a line: Half life in rat at 2 mg/kg, iv and 10 mg/kg, po. The class given is ADME, organism-based. Conditions: in vivo.
Series [13] deals with Blood. Description: Antiinflammatory activity in human whole blood assessed as inhibition of LPS-induced TNFalpha release treated for 5 mins before LPS challenge measured after 6 hrs by ELISA. The class given is functional, tissue-based.

Sequence of Serine/threonine-protein kinase 16 (Homo sapiens) (O75716 whole entry): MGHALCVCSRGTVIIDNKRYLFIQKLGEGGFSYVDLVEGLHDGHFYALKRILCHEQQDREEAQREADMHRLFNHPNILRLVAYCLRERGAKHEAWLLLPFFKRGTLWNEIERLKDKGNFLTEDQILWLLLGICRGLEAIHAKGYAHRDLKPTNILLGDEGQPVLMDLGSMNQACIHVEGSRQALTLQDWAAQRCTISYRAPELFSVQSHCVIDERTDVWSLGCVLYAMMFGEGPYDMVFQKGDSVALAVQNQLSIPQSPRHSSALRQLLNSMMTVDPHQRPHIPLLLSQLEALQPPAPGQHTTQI
Sequence of Death-associated protein kinase 2 (Homo sapiens) (Q9UIK4 whole entry, looked up): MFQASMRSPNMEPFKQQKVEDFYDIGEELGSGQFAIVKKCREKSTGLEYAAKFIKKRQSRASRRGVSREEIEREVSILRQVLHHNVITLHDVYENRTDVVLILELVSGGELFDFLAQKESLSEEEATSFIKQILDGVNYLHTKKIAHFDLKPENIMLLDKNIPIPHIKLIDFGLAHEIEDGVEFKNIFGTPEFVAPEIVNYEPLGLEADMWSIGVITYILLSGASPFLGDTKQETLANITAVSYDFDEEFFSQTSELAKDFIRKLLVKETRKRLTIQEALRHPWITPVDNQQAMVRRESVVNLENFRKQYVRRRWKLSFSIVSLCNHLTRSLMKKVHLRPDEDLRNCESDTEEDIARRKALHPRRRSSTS

Broadly, the Cmax is the highest concentration seen after dosing. What is called bioavailability is dose-corrected exposure relative to a reference, in per cent. The low end stands for poor availability, the high end for good availability. What is called residual activity is the share of the control activity or signal that is left under treatment. High values mean a small loss of activity, low ones a large loss of activity. As a reminder, the IC50 is the midpoint of a concentration-inhibition curve. One may read the MRT as a mean duration of stay, worked out from the concentration-time curve. One may read the inhibition in vivo as the change of the read-out against control, counted positive when it falls. One may read the half-life as how long it takes for the measured level to halve. Read a high half-life as slow loss. With `CCNc1nc2sc(-c3cccc([C@H](C)NC(C)=O)c3)nc2c2c1ncn2C`, the values for the clearance in series [1] and in [7] were 62 mL/min/kg and 43 mL/min/kg, respectively. The compound also registered a Cmax in series [2] of 1330 nM. The bioavailability in series [3] was 57%. Further, the inhibition entry with Mus musculus [4] was “Dose-dependent effect”. Further, the residual activity in [5], in series [10] and in series [11] was less than 10% each time. Further, the figures for the IC50 in the series with Blood [6] and with Blood [13] were 1000 nM and 2000 nM, respectively. The compound also registered an MRT in series [8] of 2.1 h. Moreover, the inhibition in vivo at 60 mg/kg in the series with Mus musculus [9] worked out at 80%. In addition, in series [12], the half-life was 0.6 h.
